Test results published in ChEMBL document CHEMBL4049443, “Discovery of 2-[[2-Ethyl-6-[4-[2-(3-hydroxyazetidin-1-yl)-2-oxoethyl]piperazin-1-yl]-8-methylimidazo[1,2-a]pyridin-3-yl]methylamino]-4-(4-fluorophenyl)thiazole-5-carbonitrile (GLPG1690), a First-in-Class Autotaxin Inhibitor Undergoing Clinical Evaluation for the Treatment of Idiopathic Pulmonary …” (J Med Chem, 2017).
Active and inactive are the calls of the source. No cut-off for these calls is given here.

Assays:
Mus musculus [1] = assay: In vivo inhibition of ATX in C57BL/6Rj mouse assessed as time for maximum reduction in LPA 18:2 at 10 mg/kg administered as single dose via oral gavage by LC-MS/MS analysis; format: functional
Outline: (§1)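 Same single-gavage mouse study (female C57BL/6Rj, PEG 200/MC 0.5% vehicle, n = 3, bled predose and at 1, 3, 6, 24 h); vehicle control group. Plasma (10 μL) precipitated with methanol containing LPA 17:0 internal standard. LPA 18:2 read by LC−MS/MS as peak-area ratio to LPA 17:0. % reduction = 100 − (LPA at time t / mean vehicle LPA at time t × 100).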

Mus musculus [2] = assay: In vivo inhibition of ATX in C57BL/6Rj mouse assessed as reduction in LPA 18:2 level in plasma at 3 mg/kg administered as single dose via oral gavage by LC-MS/MS analysis; format: functional; outline: as §1
[3] = Plasma concentration C57BL/6Rj mouse at 10 mg/kg administered as single dose via oral gavage after 24 hrs by LC-MS/MS analysis; format: ADME, organism-based
Outline: (§2)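 Female C57BL/6Rj mice, 4−5 weeks old, fasted, given one oral gavage in PEG 200/MC 0.5% (25/75 v/v) at 0.3, 1 or 3 mg/mL. Intracardiac blood under isoflurane at 1, 3, 6 and 24 h into Li-heparin; n = 3 per time point. Methanol precipitation, LC−MS/MS against an eight-level calibration curve (LLOQ 4 ng/mL).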

Mus musculus [4] = assay: Dose normalized Cmax in C57BL/6Rj mouse at 3 mg/kg administered as single dose via oral gavage up to 24 hrs by LC-MS/MS analysis; format: ADME, organism-based; details: in vivo; outline: as §2
Mus musculus [5] = assay: Time at which plasma concentration reach in vitro mouse plasma IC50 in C57BL/6Rj mouse at 3 mg/kg, po administered as single dose via gavage
[6] = Tmax in C57BL/6Rj mouse at 30 mg/kg administered as single dose via oral gavage up to 24 hrs by LC-MS/MS analysis; format: ADME, organism-based; details: in vivo
Outline: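 Female C57BL/6Rj mice, 4−5 weeks old, given one oral gavage in PEG 200/MC 0.5% (25/75, v/v) at 3 mg/mL; fasted. Intracardiac blood under isoflurane at 1, 3, 6 and 24 h, Li-heparin. Methanol precipitation, LC−MS/MS against eight-level calibration, LLOQ 4 ng/mL. Plasma levels averaged over three mice; noncompartmental analysis for tmax.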

Mus musculus [7] = assay: Anti-fibrotic activity in BML-induced pulmonary fibrosis C57BL/6 mouse model assessed as reduction in fibrotic thickening of aveolar/bronchial walls at 10 to 30 mg/kg, po administered bid with 7.5 hrs interval between 2 doses for 21 days relative to control; format: functional, organism-based
Outline: (§3)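 Male C57Bl/6 mice, 11 weeks at delivery, anesthetized and given intranasal bleomycin 30 μg/50 μL; PBS controls. Oral dosing twice daily, 7.5 h apart, 10 mL/kg, from challenge day for 21 days: test agent in PEG 200/0.5% MC, pirfenidone in 0.5% CMC, vehicle controls; 14−24 mice per group. Lungs stained by Mallory method, scored 1–5 (Matsuse-modified Ashcroft) as mean of 10 low-power fields; group median, Mann−Whitney.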

[8] = Apparent terminal half life in C57BL/6Rj mouse at 10 mg/kg administered as single dose via oral gavage up to 24 hrs by LC-MS/MS analysis; format: ADME, organism-based; details: in vivo, read-out: betat1/2(app) (converted); outline: as §2
[9] = Cmax in C57BL/6Rj mouse at 30 mg/kg administered as single dose via oral gavage up to 24 hrs by LC-MS/MS analysis; format: ADME, organism-based; parameters: dose 30 mg/kg, route oral; details: in vivo; outline: as §2
[10] = Oral bioavailability in dog at 1 mg/kg; format: ADME, organism-based, Canis lupus familiaris; details: in vivo
Outline: (§4)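 Dog: from 1 mg/kg oral and intravenous doses. Clearance taken from the intravenous arm.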

[11] = Apparent elimination half life in C57BL/6Rj mouse at 3 mg/kg administered as single dose via oral gavage up to 24 hrs by LC-MS/MS analysis; format: ADME, organism-based; details: in vivo, read-out: betat1/2(app) (converted); outline: as §2
Mus musculus [12] = assay: Anti-fibrotic activity in BML-induced pulmonary fibrosis C57BL/6 mouse model assessed as reduction in fibrosis with damage of pulmonary structure at 10 to 30 mg/kg, po administered bid with 7.5 hrs interval between 2 doses for 21 days relative to control; format: functional, organism-based; outline: as §3
[13] = Tmax in C57BL/6Rj mouse at 10 mg/kg administered as single dose via oral gavage up to 24 hrs by LC-MS/MS analysis; format: ADME, organism-based; details: in vivo; outline: as §2
Mus musculus [14] = assay: Dose normalized AUC (0 to 24 hrs) in C57BL/6Rj mouse at 10 mg/kg administered as single dose via oral gavage by LC-MS/MS analysis; format: ADME, organism-based; details: in vivo; outline: as §2
Mus musculus [15] = assay: In vivo inhibition of ATX in C57BL/6Rj mouse assessed as time for maximum reduction in LPA 18:2 at 3 mg/kg administered as single dose via oral gavage by LC-MS/MS analysis; format: functional; outline: as §1
[16] = Plasma concentration in C57BL/6Rj mouse at 3 mg/kg administered as single dose via oral gavage after 24 hrs by LC-MS/MS analysis; format: ADME, organism-based; outline: as §2
[17] = Apparent terminal half life in C57BL/6Rj mouse at 30 mg/kg administered as single dose via oral gavage up to 24 hrs by LC-MS/MS analysis; format: ADME, organism-based; details: in vivo, read-out: betat1/2(app) (converted); outline: as §2
[18] = Plasma concentration in C57BL/6Rj mouse at 30 mg/kg administered as single dose via oral gavage after 24 hrs by LC-MS/MS analysis; format: ADME, organism-based; outline: as §2
[19] = Protein binding to dog plasma; format: ADME, cell-free, Canis lupus familiaris; details: read-out: PPB
[20] = Oral bioavailability in mouse at 5 mg/kg; format: ADME, organism-based; details: in vivo
Mus musculus [21] = assay: Anti-fibrotic activity in BML-induced pulmonary fibrosis C57BL/6 mouse model assessed as lung weight at 10 to 30 mg/kg, po administered bid with 7.5 hrs interval between 2 doses for 21 days relative to control; format: functional, organism-based
[22] = Plasma clearance in dog at 1 mg/kg, iv; format: ADME, organism-based, Canis lupus familiaris; outline: as §4
[23] = Cmax in C57BL/6Rj mouse at 10 mg/kg administered as single dose via oral gavage up to 24 hrs by LC-MS/MS analysis; format: ADME, organism-based; parameters: dose 10 mg/kg, route oral; details: in vivo; outline: as §2

Work on `CCc1nc2c(C)cc(N3CCN(CC(=O)N4CC(O)C4)CC3)cn2c1N(C)c1nc(-c2ccc(F)cc2)c(C#N)s1` [ZIRITAXESTAT] yielded a Time (Mus musculus [1]) of 3 h, an inhibition in vivo at 3 mg/kg (Mus musculus [2]) of 83.6% and a concentration at 24 h [3] of 4 ng/mL. The Cmax/dose (Mus musculus [4]) was 358 ng/mL/(mg/kg), the Time (Mus musculus [5]) was 6 h and the Tmax [6] was 1 h. For the same molecule, the Activity (Mus musculus [7]) was “Active”, the half-life [8] was 2.22 h and the Cmax [9] was 21400 ng/mL. The bioavailability [10] was 63%, the half-life [11] was 2.21 h and the Activity (Mus musculus [12]) was “Active”. It also gave a Tmax [13] of 1 h, an AUC/dose (Mus musculus [14]) of 2079 ng·h/mL/mg/kg and a Time (Mus musculus [15]) of 3 h. The concentration at 24 h [16] was 1 ng/mL, the half-life [17] was 3.79 h and the concentration at 24 h [18] was 295 ng/mL. The fraction unbound [19] was < 0.01, the bioavailability [20] was 29% and the Activity (Mus musculus [21]) was “Active”. For the same molecule, the clearance [22] was 2 mL/min/kg and the Cmax [23] was 4360 ng/mL.
